Data from ChEMBL document CHEMBL5608233, “Fluorescent Peptides Sequester Redox Copper to Mitigate Oxidative Stress, Amyloid Toxicity, and Neuroinflammation” (ACS Med Chem Lett, 2024).
Active and inactive are the calls of the source. The rule behind the calls is not given here. Residues, ends and D or L forms follow the SMILES beside them. *: point of attachment. X1 = CN(C)c1ccc2c3c(cccc13)C(=O)N(CCN*)C2=O

Columns and labels:
[1] = molecular target: Amyloid-beta precursor protein (Homo sapiens) (UniProt P05067); experiment: Inhibition of Amyloid beta 42 (unknown origin) aggregation extracted from Escherichia coli BL21 assessed as decrease in amyloid beta fibril formation incubated for 48 hrs by atomic force microscopy
[2] = molecular target: Amyloid-beta precursor protein (Homo sapiens) (UniProt P05067); experiment: Inhibition of Amyloid beta 42 (unknown origin) aggregation extracted from Escherichia coli BL21 assessed as decrease in Cu2+ induced amyloid beta fibril formation incubated for 48 hrs in presence of Cu2+ by atomic force microscopy
[3] = species on record: Homo sapiens; experiment: Binding affinity to Amyloid beta 16 (unknown origin) extracted from Escherichia coli BL21 assessed as increase in absorbance band by circular dichroism spectroscopic analysis
[4] = Metal chelating activity assessed as compound-Cu2+ complex formation measured after 2 mins in presence of CuCl2 by UV-Visible fluorescence spectroscopic analysis
[5] = species on record: Homo sapiens; experiment: Binding affinity to Amyloid beta 16 (unknown origin) extracted from Escherichia coli BL21 assessed as maximal quenching in presence of Cu2+ by fluorescence quenching analysis
[6] = Antioxidant activity assessed as inhibition of Cu2+ induced ROS production by measuring decrease in fluorescence intensity in presence of Cu2+ and ascorbate at 10 uM measured after 10 mins by absorption spectroscopic analysis; format: functional
How it was run: (§1)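 Ascorbate added first. After 10 min, redox cycling triggered with Cu2+ alone or peptide–Cu2+ premixed in HEPES (50 mM, pH 7.4). Ascorbate consumption followed by absorbance at 265 nm over time.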

[7] = Antioxidant activity assessed as inhibition of Cu2+ induced ROS production by measuring decrease in fluorescence intensity in presence of stoichiometric ratio of 1:1 of Cu2+ and ascorbate at 10 uM measured after 10 mins by absorption spectroscopic analysis; format: functional
[8] = Antioxidant activity assessed as inhibition of Cu2+ induced ROS production by measuring decrease in fluorescence intensity in presence of stoichiometric ratio of 1:2 of Cu2+ and ascorbate at 10 uM measured after 10 mins by absorption spectroscopic analysis; format: functional
[9] = Antioxidant activity assessed as inhibition of Cu2+ induced ROS production by measuring decrease in fluorescence intensity in presence of ascorbate and H2O2 at 10 uM measured after 20 mins by absorption spectroscopic analysis; format: functional
[10] = tested on: SH-SY5Y; experiment: Cytotoxicity against human SH-SY5Y cells at 100 uM incubated for 24 hrs by MTT assay; format: toxicity, cell-based
How it was run: (§2)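 SH-SY5Y cells exposed to peptide (10–100 μM) for 24 h. Viability by MTT.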

[11] = Cytotoxicity against human SH-SY5Y cells assessed as cell viability at 100 uM incubated for 24 hrs by MTT assay relative to control; format: toxicity, cell-based; conditions: read-out: Activity; how it was run: as §2
[12] = tested on: SH-SY5Y; experiment: Neuroprotective activity against amyloid beta 42 induced toxicity in human SH-SY5Y cells assessed as increase in cell viability at 10 uM incubated for 24 hrs by MTT assay (reference value: 55 %); format: functional
How it was run: (§3)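 SH-SY5Y cells incubated 24 h with Aβ42 fibrils (10 μM) and peptide (10 μM), in the absence or presence of Cu2+ (10 μM). Viability by MTT.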

[13] = tested on: SH-SY5Y; experiment: Neuroprotective activity against amyloid beta 42 and Cu2+ induced toxicity in human SH-SY5Y cells assessed as increase in cell viability at 10 uM incubated for 24 hrs by MTT assay (reference value: 48 %); format: functional; how it was run: as §3
[14] = Cytotoxicity against mouse N9 cells at upto 50 uM incubated for 24 hrs by MTT assay; format: toxicity, cell-based; conditions: n9, 24 h
How it was run: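 N9 microglia given a concentration series of peptide. Viability assessed.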

[15] = tested on: N9; experiment: Antiinflammatory activity in LPS-induced mouse N9 cells assessed as reduction in ROS production at 10 uM incubated for 24 hrs by DCFDA staining based analysis; format: functional, cell-based
How it was run: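 N9 cells treated with LPS (1 μg/mL, 24 h) with or without peptide (10 μM, or a concentration series). ROS read with DCFDA fluorescence. n = 3, one-way ANOVA.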

[16] = Antiinflammatory activity in LPS-induced mouse N9 cells assessed as reduction in nitrite production at 10 uM incubated for 24 hrs by griess assay relative to control; format: functional; parameters: scale not given: the % may be the effect or the level left
How it was run: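 LPS (1 μg/mL)-stimulated N9 microglia treated with peptide at 10 μM. Nitric oxide quantified as nitrite in the medium by Griess assay. Nitrite in LPS-only cells set as 100%. n = 3, one-way ANOVA.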

[17] = Metal chelating activity assessed as compound-Fe3+ complex formation by measuring decrease in fluorescence intensity at 25 uM in presence of FeCl3 by UV-Visible fluorescence spectroscopic analysis
[18] = Metal chelating activity assessed as compound-Al3+ complex formation by measuring decrease in fluorescence intensity at 25 uM in presence of AlCl3 by UV-Visible fluorescence spectroscopic analysis
[19] = Metal chelating activity assessed as compound-Cu2+ complex formation by measuring decrease in fluorescence intensity at 25 uM in presence of CuCl2 by UV-Visible fluorescence spectroscopic analysis
[20] = species on record: Homo sapiens; experiment: Binding affinity to Amyloid beta 16 (unknown origin) extracted from Escherichia coli BL21 by measuring quenching effect incubated for 15 mins in presence of Cu2+ by fluorescence quenching analysis
[21] = Metal chelating activity assessed as compound-Cu2+ complex formation at 50 uM in presence of CuCl2 by UV-Visible fluorescence spectroscopic analysis
How it was run: (§4)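 Peptide solution at 50 μM mixed 1:1 with Cu2+, Zn2+, Fe3+ or Al3+. NMI emission recorded at λex 450 nm, λem 550 nm, and drop in fluorescence used to indicate complexation. Separate titration with Cu2+ (0–100 μM) into 50 μM peptide used to assess stoichiometry.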

[22] = Metal chelating activity assessed as compound-Fe3+ complex formation by measuring decrease in fluorescence intensity at 50 uM in presence of FeCl3 by UV-Visible fluorescence spectroscopic analysis; how it was run: as §4
[23] = Metal chelating activity assessed as compound-Al3+ complex formation by measuring decrease in fluorescence intensity at 50 uM in presence of AlCl3 by UV-Visible fluorescence spectroscopic analysis; how it was run: as §4
[24] = Metal chelating activity assessed as compound-Zn2+ complex formation by measuring decrease in fluorescence intensity at 50 uM in presence of ZnCl2 by UV-Visible fluorescence spectroscopic analysis; how it was run: as §4
[25] = molecular target: Amyloid-beta precursor protein (Homo sapiens) (UniProt P05067); experiment: Inhibition of Amyloid beta 42 (unknown origin) extracted from Escherichia coli BL21 induced ROS production assessed as decrease in fluorescence intensity at 10 uM incubated for 20 mins in presence of Cu2+ and ascorbate by absorption spectroscopic analysis
[26] = Metal chelating activity assessed as compound-Cu2+ complex formation by measuring quenching effect measured after 20 mins in presence of CuCl2 by fluorescence quenching analysis
[27] = Antioxidant activity assessed as inhibition of Cu2+ induced ROS production by measuring decrease in fluorescence intensity in presence of Cu2+ and ascorbate at 10 uM by absorption spectroscopic analysis; format: functional; how it was run: as §1

Chain of Amyloid-beta precursor protein (Homo sapiens) (P05067 whole entry): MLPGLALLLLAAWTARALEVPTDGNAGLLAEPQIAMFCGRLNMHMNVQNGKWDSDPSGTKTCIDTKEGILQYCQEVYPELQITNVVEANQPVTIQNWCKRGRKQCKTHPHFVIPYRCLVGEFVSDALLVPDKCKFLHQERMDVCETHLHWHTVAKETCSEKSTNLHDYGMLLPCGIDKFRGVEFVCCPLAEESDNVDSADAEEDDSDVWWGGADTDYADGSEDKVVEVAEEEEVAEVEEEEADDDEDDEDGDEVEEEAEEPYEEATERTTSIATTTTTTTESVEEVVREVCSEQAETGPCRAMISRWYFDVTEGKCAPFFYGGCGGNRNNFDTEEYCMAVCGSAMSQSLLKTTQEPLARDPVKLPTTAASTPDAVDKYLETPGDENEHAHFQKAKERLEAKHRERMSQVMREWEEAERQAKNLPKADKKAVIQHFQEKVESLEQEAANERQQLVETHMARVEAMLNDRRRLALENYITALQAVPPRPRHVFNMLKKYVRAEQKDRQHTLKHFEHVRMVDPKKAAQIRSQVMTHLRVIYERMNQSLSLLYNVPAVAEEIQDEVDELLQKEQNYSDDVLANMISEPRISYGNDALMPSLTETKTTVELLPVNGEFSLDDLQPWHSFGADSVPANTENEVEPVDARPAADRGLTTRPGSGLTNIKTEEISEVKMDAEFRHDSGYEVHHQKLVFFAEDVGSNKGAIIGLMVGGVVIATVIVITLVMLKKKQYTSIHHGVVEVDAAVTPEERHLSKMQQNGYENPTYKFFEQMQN

Row | SMILES | inhibition [1] | inhibition [2] | Activity [3] | Activity [4] | Activity [6] | Activity [9] | Activity [10] | viability at 24 h, 100 µM [11] [%] | Activity [12] [%] | Activity [13] [%] | Activity [14] | Activity [15] | Activity [16] [%] | Activity [21] | Activity [22] | Activity [23] | also measured
1 | CN(C)c1ccc2c3c(cccc13)C(=O)N(CCNC(=O)[C@@H](N)CCC(N)=O)C2=O | Active | inactive |  |  |  |  |  |  |  |  |  |  |  |  |  |  | 
2 | CN(C)c1ccc2c3c(cccc13)C(=O)N(CCNC(=O)[C@H](CCC(N)=O)NC(=O)[C@H](CCCCN)NC(=O)[C@H](Cc1c[nH]cn1)NC(=O)CNC(=O)CN)C2=O (H-GGHKQ-X1) | inactive | inactive | inactive | Active | Active | inactive | Non-Toxic | > 90 | ~80 | 85 | Non-Toxic | Active | 70 |  |  |  | Activity [5]: 65%; Activity [7]: inactive; Activity [8]: inactive; Activity [17]: inactive; Activity [18]: inactive; Activity [19]: Active
3 | CN(C)c1ccc2c3c(cccc13)C(=O)N(CCNC(=O)[C@H](CCC(N)=O)NC(=O)[C@H](CCCCN)NC(=O)[C@H](Cc1c[nH]cn1)NC(=O)[C@@H](Cc1c[nH]cn1)NC(=O)CN)C2=O | Active | Active | Active | Active | Active |  | Non-Toxic | > 90 | ~80 | 92 | Non-Toxic | Active | 56 | Active | inactive | inactive | Activity [20]: Active; Activity [24]: inactive
4 | CN(C)c1ccc2c3c(cccc13)C(=O)N(CCNC(=O)[C@H](CCC(N)=O)NC(=O)[C@H](CCCCN)NC(=O)[C@H](Cc1c[nH]cn1)NC(=O)CN)C2=O (H-GHKQ-X1) | Active | Active |  |  |  |  |  |  |  |  |  |  |  |  |  |  | inhibition [25]: Active
5 | CN(C)c1ccc2c3c(cccc13)C(=O)N(CCNC(=O)[C@H](CCC(N)=O)NC(=O)[C@H](CCCCN)NC(=O)[C@@H](N)Cc1c[nH]cn1)C2=O | Active | Active | Active | Active |  | Active | Non-Toxic | > 90 | ~80 | 82 | Non-Toxic | Active | 85 | Active | inactive | inactive | Activity [26]: Active; Activity [27]: Active
6 | NCCCC[C@H](NC(=O)[C@H](Cc1cnc[nH]1)NC(=O)CN)C(=O)O (H-Gly-His-Lys-OH) | inactive | inactive |  |  |  |  |  |  |  |  |  |  |  |  |  |  | 
